# From ChEMBL document CHEMBL4673180, “Synthesis of quinone imine and sulphur-containing compounds with antitumor and trypanocidal activities: redox and biological implications” (RSC Med Chem, 2020)
# Columns and labels:
# [1] = Selectivity index, ratio of IC50 for mouse L929 cells to IC50 for human HL-60cells after 72 hrs by MTT assay; assay type: toxicity; conditions: L929 cells versus HL-60 cells, read-out: Ratio IC50
# How it was run: (§1)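 Both cell types were kept in medium with 10% FBS, 2 mM L-glutamine and penicillin/streptomycin at 37 °C, 5% CO2. Seeding was 0.7 × 10^5 cells per well for HCT-116, 0.1 × 10^6 for the other lines. Cells got compound in DMSO (0.1% final) for 72 h, then 0.5 mg/mL MTT for 3 h, with formazan read at 550 nm. IC50 came from nonlinear regression over three independent experiments in triplicate. SI is the L929 IC50 divided by the cancer-line IC50.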
# K562 = test: Cytotoxicity against human K562 cells assessed as reduction in cell viability after 72 hrs by MTT assay; assay type: functional, cell-based; conditions: K562, 72 h
# How it was run: (§2)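 Cells were grown in medium with 10% FBS, 2 mM L-glutamine, penicillin and streptomycin at 37 °C, 5% CO2. Seeding per well was 0.1 × 10^6 for leukaemia, PC3, L929 and NCI-H460, and 0.7 × 10^5 for HCT-116. Compounds in DMSO (0.1% final) were applied for 72 h. MTT (0.5 mg/mL) was added for 3 h, formazan dissolved in DMSO, and absorbance read at 550 nm. IC50 by nonlinear regression; three independent experiments in triplicate.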
# [2] = Selectivity index, ratio of IC50 for mouse L929 cells to IC50 for human NCI-H460 cells after 72 hrs by MTT assay; assay type: toxicity; conditions: L929 cells versus NCI-H460 cells, read-out: Ratio IC50; how it was run: as §1
# NCI-H460 = test: Cytotoxicity against human NCI-H460 cells assessed as reduction in cell viability after 72 hrs by MTT assay; assay type: functional, cell-based; conditions: NCI-H460, 72 h
# How it was run: as §2, with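 “CO2.” for “CO2. Seeding per well was 0.1 × 10^6 for leukaemia, PC3, L929 and NCI-H460, and 0.7 × 10^5 for HCT-116.”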
# HCT-116 = test: Cytotoxicity against human HCT-116 cells assessed as reduction in cell viability after 72 hrs by MTT assay; assay type: functional, cell-based; conditions: HCT-116, 72 h; how it was run: as §2
# [3] = Selectivity index, ratio of IC50 for mouse L929 cells to IC50 for human K-562 cells after 72 hrs by MTT assay; assay type: toxicity; conditions: L929 cells versus K-562 cells, read-out: Ratio IC50; how it was run: as §1
# HL-60 = test: Cytotoxicity against human HL-60 cells assessed as reduction in cell viability after 72 hrs by MTT assay; assay type: functional, cell-based; conditions: HL-60, 72 h
# How it was run: as §2, with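 “CO2.” for “CO2. Seeding per well was 0.1 × 10^6 for leukaemia, PC3, L929 and NCI-H460, and 0.7 × 10^5 for HCT-116.”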
# [4] = Selectivity index, ratio of IC50 for mouse L929 cells to IC50 for human PC3 cells after 72 hrs by MTT assay; assay type: toxicity; conditions: L929 cells versus PC3 cells, read-out: Ratio IC50; how it was run: as §1
# PC-3 = test: Cytotoxicity against human PC-3 cells assessed as reduction in cell viability after 72 hrs by MTT assay; assay type: functional, cell-based; conditions: PC-3, 72 h; how it was run: as §2
# [5] = Selectivity index, ratio of IC50 for mouse L929 cells to IC50 for human HCT116 cells after 72 hrs by MTT assay; assay type: toxicity; conditions: L929 cells versus HCT116 cells, read-out: Ratio IC50; how it was run: as §1
# L929 = test: Cytotoxicity against mouse L929 cells assessed as reduction in cell viability after 72 hrs by MTT assay; assay type: cell-based; conditions: L929, 72 h; how it was run: as §2
# [6] = Selectivity index, ratio of IC50 for mouse L929 cells to IC50 for human Lucena1 cells after 72 hrs by MTT assay
# How it was run: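 Selectivity index is the ratio of IC50 in murine L929 fibroblasts to IC50 in Lucena 1 cells, each measured by 72 h MTT assay (absorbance 550 nm). IC50 values came from nonlinear regression of three independent experiments in triplicate.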
# [7] = Cytotoxicity against human Lucena1 cells assessed as reduction in cell viability after 72 hrs by MTT assay; assay type: functional, cell-based; conditions: Lucena 1, 72 h; how it was run: as §2
# Trypanosoma cruzi = test: Antitrypanosomal activity against Trypanosoma cruzi Y strain bloodstream trypomastigotes assessed as lysis of parasite in presence of 5 % mouse blood incubated for 24 hrs by Neubauer chamber method; assay type: functional, organism-based
# How it was run: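 Y strain bloodstream trypomastigotes came from infected albino mice at peak parasitaemia, purified by differential centrifugation, in RPMI at 10^7 cells/mL with 10% mouse blood. They were mixed 1:1 with compound at twice the final concentration (5% blood final), 24 h at 4 °C, with DMSO ≤0.4% final. Neubauer chamber counting; IC50 is 50% lysis; at least three independent experiments.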
# [8] = Cytotoxicity against albino Swiss mouse peritoneal macrophages assessed as reduction in cell viability incubated for 24 hrs by Presto blue assay; assay type: tissue-based, Macrophage; conditions: read-out: LC50
# How it was run: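 Primary peritoneal macrophages from Albino Swiss mice were seeded at 2.5 × 10^4 cells per well in RPMI-1640 (pH 7.2, 10% FBS, 2 mM glutamine) and grown 24 h at 37 °C. They were then treated 24 h at 37 °C with compound from DMSO stock (final DMSO ≤0.4%).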
# [9] = Selectivity index, ratio of LC50 for cytotoxicity against albino Swiss mouse peritoneal macrophages to IC50 for Antitrypanosomal activity against Trypanosoma cruzi Y strain bloodstream trypomastigotes assessed as lysis of parasite in presence of 5 % mouse blood; assay type: toxicity
# How it was run: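 Y-strain bloodstream trypomastigotes came from infected albino mice at peak parasitaemia and were purified by differential centrifugation. They were resuspended at 10^7/mL in RPMI with 10% mouse blood and mixed 1:1 with compound at twice the final concentration (DMSO ≤0.4%). Incubation was 24 h at 4 °C (5% blood per footnote).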
compound,measurement,setting,value
C#CCOC1=C/C(=N\c2ccc(Br)cc2)c2ccccc2C1=O,selectivity ratio at 72 h,[1],1.9
same,IC50,K562,> 20 µM
same,selectivity ratio at 72 h,[2],1.3
same,IC50,NCI-H460,> 20 µM
same,IC50,HCT-116,> 20 µM
same,selectivity ratio at 72 h,[3],1.2
same,IC50,HL-60,14.2 µM
same,selectivity ratio at 72 h,[4],1.7
same,IC50,PC-3,15.9 µM
same,selectivity ratio at 72 h,[5],1.2
same,IC50,L929,> 20 µM
same,Ratio IC50,[6],2.2
same,IC50,[7],12.5 µM
CC(=O)c1ccc(/N=C2\C=C(OCc3cn(S(=O)(=O)c4ccc(C)cc4)nn3)C(=O)c3ccccc32)cc1,selectivity ratio at 72 h,[1],2
same,IC50,K562,5.52 µM
same,IC50,Trypanosoma cruzi,> 500 µM
same,selectivity ratio at 72 h,[2],0.7
same,IC50,NCI-H460,15.8 µM
same,IC50,HCT-116,6.27 µM
same,CC50 at 24 h,[8],40.6 µM
same,selectivity ratio at 72 h,[3],1.9
same,IC50,HL-60,5.3 µM
same,selectivity ratio at 72 h,[4],2.7
same,selectivity ratio,[9],> 12.3
same,IC50,PC-3,3.91 µM
same,selectivity ratio at 72 h,[5],1.7
same,IC50,L929,10.8 µM
same,Ratio IC50,[6],1.7
same,IC50,[7],6.46 µM
C#CCOC1=C/C(=N\c2ccc(F)cc2)c2ccccc2C1=O,selectivity ratio at 72 h,[1],3.6
same,IC50,K562,13.5 µM
same,selectivity ratio at 72 h,[2],1.9
same,IC50,NCI-H460,17 µM
same,IC50,HCT-116,18.7 µM
same,selectivity ratio at 72 h,[3],2.4
same,IC50,HL-60,9.2 µM
same,selectivity ratio at 72 h,[4],1
same,IC50,PC-3,> 20 µM
same,selectivity ratio at 72 h,[5],1.8
same,IC50,L929,> 20 µM
same,Ratio IC50,[6],1.9
same,IC50,[7],17 µM
Cc1ccc(/N=C2\C=C(OCc3cn(S(=O)(=O)c4ccc(C)cc4)nn3)C(=O)c3ccccc32)cc1,selectivity ratio at 72 h,[1],3.3
same,IC50,K562,6.22 µM
same,IC50,Trypanosoma cruzi,> 500 µM
same,selectivity ratio at 72 h,[2],2.2
same,IC50,NCI-H460,8.02 µM
same,IC50,HCT-116,3.61 µM
same,CC50 at 24 h,[8],88.5 µM
same,selectivity ratio at 72 h,[3],2.9
same,IC50,HL-60,5.42 µM
same,selectivity ratio at 72 h,[4],6.7
same,selectivity ratio,[9],> 5.65
same,IC50,PC-3,2.65 µM
same,selectivity ratio at 72 h,[5],4.9
same,IC50,L929,17.7 µM
same,Ratio IC50,[6],12.3
same,IC50,[7],1.44 µM
Cc1ccc(S(=O)(=O)n2cc(COC3=C/C(=N\c4ccc(Cl)cc4)c4ccccc4C3=O)nn2)cc1,selectivity ratio at 72 h,[1],2.8
same,IC50,K562,9.8 µM
same,IC50,Trypanosoma cruzi,> 500 µM
same,selectivity ratio at 72 h,[2],1.6
same,IC50,NCI-H460,12.1 µM
same,IC50,HCT-116,9.44 µM
same,CC50 at 24 h,[8],> 100 µM
same,selectivity ratio at 72 h,[3],2
same,IC50,HL-60,6.92 µM
same,selectivity ratio at 72 h,[4],1
same,IC50,PC-3,> 20 µM
same,selectivity ratio at 72 h,[5],2
same,IC50,L929,> 20 µM
same,Ratio IC50,[6],6.1
same,IC50,[7],3.16 µM
COc1ccc(/N=C2\C=C(OCc3cn(S(=O)(=O)c4ccc(C)cc4)nn3)C(=O)c3ccccc32)cc1,selectivity ratio at 72 h,[1],3.3
same,IC50,K562,> 20 µM
same,IC50,Trypanosoma cruzi,> 500 µM
same,selectivity ratio at 72 h,[2],2.6
same,IC50,NCI-H460,8.39 µM
same,IC50,HCT-116,7.43 µM
same,CC50 at 24 h,[8],44.3 µM
same,selectivity ratio at 72 h,[3],1
same,IC50,HL-60,6.96 µM
same,selectivity ratio at 72 h,[4],1
same,selectivity ratio,[9],> 11.3
same,IC50,PC-3,> 20 µM
same,selectivity ratio at 72 h,[5],2.9
same,IC50,L929,> 20 µM
same,Ratio IC50,[6],5.4
same,IC50,[7],4.58 µM
C#CCOC1=C/C(=N\c2ccccc2)c2ccccc2C1=O,selectivity ratio at 72 h,[1],2
same,IC50,K562,> 20 µM
same,selectivity ratio at 72 h,[2],1.6
same,IC50,NCI-H460,> 20 µM
same,IC50,HCT-116,> 20 µM
same,selectivity ratio at 72 h,[3],1
same,IC50,HL-60,17.4 µM
same,selectivity ratio at 72 h,[4],2.5
same,IC50,PC-3,14.1 µM
same,selectivity ratio at 72 h,[5],1.2
same,IC50,L929,> 20 µM
same,Ratio IC50,[6],1.5
same,IC50,[7],> 20 µM
